Assay results as given in ChEMBL document CHEMBL4229530, “5-Adamantan thiadiazole-based thiazolidinones as antimicrobial agents. Design, synthesis, molecular docking and evaluation” (2018).
In brackets after ≈: the same amount, converted by molar mass.

How the values were obtained:
Aspergillus ochraceus = assay: Antifungal activity against Aspergillus ochraceus ATCC 12066 after 72 hrs by serial dilution assay; format: functional; conditions: ATCC 12066, 72 h
Method in brief: (§1)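 Modified microdilution: fungal spores washed off malt agar with sterile 0.85% saline plus 0.1% Tween 80, adjusted to about 1.0×10^5 per 100 µL well. Compounds in 5% DMSO (0.001-1.0 mg/ml) in malt broth; 72 h at 28°C on rotary shaker (160 rpm). MIC is lowest concentration without visible growth under binocular microscope. Bifonazole and ketoconazole controls (1-3500 µg/mL); three independent experiments in duplicate.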

Bacillus cereus = assay: Antibacterial activity against Bacillus cereus after 24 hrs by INT dye based microdilution assay; format: functional
Method in brief: (§2)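 Broth microdilution in tryptic soy broth: overnight bacterial culture adjusted to 1×10^5 CFU/mL, 1.0×10^4 CFU per well; compounds dissolved in 5% DMSO, tested at 0.001-1.0 mg/ml; 24 h at 37°C. Streptomycin and ampicillin as positive controls, 5% DMSO as negative control; duplicate, repeated three times.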

Candida albicans = assay: Antifungal activity against Candida albicans after 72 hrs by serial dilution assay; format: functional; method in brief: as §1
Penicillium ochrochloron = assay: Antifungal activity against Penicillium ochrochloron ATCC 9112 after 72 hrs by serial dilution assay; format: functional; conditions: ATCC 9112, 72 h; method in brief: as §1
Salmonella typhimurium = assay: Antibacterial activity against Salmonella typhimurium ATCC 13311 after 24 hrs by INT dye based microdilution assay; format: functional, Salmonella enterica subsp. enterica serovar Typhimurium; conditions: Salmonella enterica, ATCC 13311, 24 h; method in brief: as §2
Staphylococcus aureus = assay: Antibacterial activity against Staphylococcus aureus ATCC 6538 after 24 hrs by INT dye based microdilution assay; format: functional; conditions: ATCC 6538, 24 h; method in brief: as §2
Talaromyces funiculosus = assay: Antifungal activity against Penicillium funiculosum ATCC 36839 after 72 hrs by serial dilution assay; format: functional; conditions: ATCC 36839, 72 h; method in brief: as §1
Pseudomonas aeruginosa = assay: Antibacterial activity against Pseudomonas aeruginosa ATCC 27853 after 24 hrs by INT dye based microdilution assay; format: functional; conditions: ATCC 27853, 24 h; method in brief: as §2
Aspergillus niger = assay: Antifungal activity against Aspergillus niger ATCC 6275 after 72 hrs by serial dilution assay; format: functional; conditions: ATCC 6275, 72 h; method in brief: as §1
Enterobacter cloacae = assay: Antibacterial activity against Enterobacter cloacae after 24 hrs by INT dye based microdilution assay; format: functional; method in brief: as §2
Micrococcus flavus = assay: Antibacterial activity against Micrococcus flavus ATCC 10240 after 24 hrs by INT dye based microdilution assay; format: functional; conditions: ATCC 10240, 24 h; method in brief: as §2
Aspergillus fumigatus = assay: Antifungal activity against Aspergillus fumigatus isolate 1022 after 72 hrs by serial dilution assay; format: functional; conditions: isolate 1022, 72 h; method in brief: as §1
Listeria monocytogenes = assay: Antibacterial activity against Listeria monocytogenes NCTC 7973 after 24 hrs by INT dye based microdilution assay; format: functional; conditions: NCTC 7973, 24 h; method in brief: as §2
Trichoderma viride = assay: Antifungal activity against Trichoderma viride IAM 5061 after 72 hrs by serial dilution assay; format: functional; conditions: IAM 5061, 72 h; method in brief: as §1
Aspergillus versicolor = assay: Antifungal activity against Aspergillus versicolor ATCC 11730 after 72 hrs by serial dilution assay; format: functional; conditions: ATCC 11730, 72 h; method in brief: as §1
Escherichia coli = assay: Antibacterial activity against Escherichia coli ATCC 35210 after 24 hrs by INT dye based microdilution assay; format: functional; conditions: ATCC 35210, 24 h; method in brief: as §2
Penicillium verrucosum = assay: Antifungal activity against Penicillium cyclopium var verucosum after 72 hrs by serial dilution assay; format: functional; method in brief: as §1

Row | SMILES | MIC (Aspergillus ochraceus) [µM] | MIC (Bacillus cereus) [µM] | MIC (Candida albicans) [µM] | MIC (Penicillium ochrochloron) [µM] | MIC (Salmonella typhimurium) [µM] | MIC (Staphylococcus aureus) [µM] | MIC (Talaromyces funiculosus) [µM] | MIC (Pseudomonas aeruginosa) [µM] | MIC (Aspergillus niger) [µM] | MIC (Enterobacter cloacae) [µM] | MIC (Micrococcus flavus) [µM] | MIC (Aspergillus fumigatus) [µM] | MIC (Listeria monocytogenes) [µM] | MIC (Trichoderma viride) [µM] | MIC (Aspergillus versicolor) [µM] | MIC (Escherichia coli) [µM] | MIC (Penicillium verrucosum) [µM]
1 | O=C1N/C(=N\c2nnc(C34CC5CC(CC(C5)C3)C4)s2)S/C1=C/c1ccc(Cl)cc1 | 68 (≈ 31.1 µg/mL) | 137 (≈ 62.6 µg/mL) | 274 (≈ 125 µg/mL) | 137 (≈ 62.6 µg/mL) | 33 (≈ 15.1 µg/mL) | 0.137 (≈ 0.0626 µg/mL) | 137 (≈ 62.6 µg/mL) | 33 (≈ 15.1 µg/mL) | 137 (≈ 62.6 µg/mL) | 137 (≈ 62.6 µg/mL) | 328 (≈ 150 µg/mL) | 137 (≈ 62.6 µg/mL) | 274 (≈ 125 µg/mL) | 68 (≈ 31.1 µg/mL) | 68 (≈ 31.1 µg/mL) | 0.274 (≈ 0.125 µg/mL) | 
2 | c1ccc(-c2ccc(C(c3ccccc3)n3ccnc3)cc2)cc1 (configuration not stated) [BIFONAZOLE] | 480 (≈ 149 µg/mL) |  | 322 (≈ 99.9 µg/mL) | 480 (≈ 149 µg/mL) |  |  | 640 (≈ 199 µg/mL) |  | 480 (≈ 149 µg/mL) |  |  | 480 (≈ 149 µg/mL) |  | 640 (≈ 199 µg/mL) | 480 (≈ 149 µg/mL) |  | 0.322 (≈ 0.0999 µg/mL)
3 | O=C1N/C(=N\c2nnc(C34CC5CC(CC(C5)C3)C4)s2)S/C1=C/c1ccc(Br)cc1 | 15.6 (≈ 7.82 µg/mL) | 14 (≈ 7.02 µg/mL) | 200 (≈ 100 µg/mL) | 62.5 (≈ 31.3 µg/mL) | 14 (≈ 7.02 µg/mL) | 0.06 (≈ 0.0301 µg/mL) | 125 (≈ 62.7 µg/mL) | 60 (≈ 30.1 µg/mL) | 62.5 (≈ 31.3 µg/mL) | 60 (≈ 30.1 µg/mL) | 250 (≈ 125 µg/mL) | 125 (≈ 62.7 µg/mL) | 250 (≈ 125 µg/mL) | 31.2 (≈ 15.6 µg/mL) | 62.5 (≈ 31.3 µg/mL) | 0.08 (≈ 0.0401 µg/mL) | 
4 | COc1cc(/C=C2/S/C(=N/c3nnc(C45CC6CC(CC(C6)C4)C5)s3)NC2=O)ccc1O | 17 (≈ 7.97 µg/mL) | 32 (≈ 15 µg/mL) | 133 (≈ 62.3 µg/mL) | 66 (≈ 30.9 µg/mL) | 32 (≈ 15 µg/mL) | 0.032 (≈ 0.015 µg/mL) | 66 (≈ 30.9 µg/mL) | 32 (≈ 15 µg/mL) | 66 (≈ 30.9 µg/mL) | 32 (≈ 15 µg/mL) | 134 (≈ 62.8 µg/mL) | 133 (≈ 62.3 µg/mL) | 134 (≈ 62.8 µg/mL) | 17 (≈ 7.97 µg/mL) | 33 (≈ 15.5 µg/mL) | 0.134 (≈ 0.0628 µg/mL) | 
